{"source": "ChEMBL document CHEMBL4346667", "about": "(Eur J Med Chem, 2019)", "type_in_all_cases": "functional", "key": {"MCF7 [1]": {"test_system": "MCF7", "test": "Induction of apoptosis in human MCF7 cells assessed as early apoptotic cells at 25 uM after 6 hrs by Annexin V-FITC/propidium iodide staining-based flow cytometric analysis (reference value: 2%)", "outline": "(§1)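 Log-phase cells seeded in 6-well plates and treated after adhesion; incubated in cycles of 6 h on/6 h off up to 48 h. Collected after PBS washes and trypsin, resuspended in Ca2+-enriched binding buffer. Stained with annexin V (1 µg/mL) plus PI (0.5 µg/mL) 15 min in the dark at room temperature. 10,000 events, FL1 vs FL2. At least three repeats.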"}, "MCF7 [2]": {"test_system": "MCF7", "test": "Induction of apoptosis in human MCF7 cells assessed as viable cells at 5 uM after 24 hrs by Annexin V-FITC/propidium iodide staining-based flow cytometric analysis (reference value: 92.1%)", "details": "MCF7, 24 h, read-out: Activity"}, "MCF7 [3]": {"test_system": "MCF7", "test": "Induction of apoptosis in human MCF7 cells assessed as early apoptotic cells at 1 uM after 24 hrs by Annexin V-FITC/propidium iodide staining-based flow cytometric analysis (reference value: 2.1%)", "outline": "as §1"}, "MCF7 [4]": {"test_system": "MCF7", "test": "Cell cycle arrest in human MCF7 cells assessed as accumulation of cells at G2/M phase at 10 uM up to 48 hrs by propidium iodide double staining based flow cytometric analysis"}, "MCF7 [5]": {"test_system": "MCF7", "test": "Induction of apoptosis in human MCF7 cells assessed as early apoptotic cells at 1 uM after 48 hrs by Annexin V-FITC/propidium iodide staining-based flow cytometric analysis (reference value: 9.1%)", "outline": "as §1"}, "MCF7 [6]": {"test_system": "MCF7", "test": "Induction of apoptosis in human MCF7 cells assessed as necrotic cells at 25 uM after 24 hrs by Annexin V-FITC/propidium iodide staining-based flow cytometric analysis (reference value: 0.2%)"}, "MCF7 [7]": {"test_system": "MCF7", "test": "Induction of apoptosis in human MCF7 cells assessed as early apoptotic cells at 5 uM after 24 hrs by Annexin V-FITC/propidium iodide staining-based flow cytometric analysis (reference value: 2.1%)", "outline": "as §1"}, "MCF7 [8]": {"test_system": "MCF7", "test": "Induction of apoptosis in human MCF7 cells assessed as necrotic cells at 50 uM after 6 hrs by Annexin V-FITC/propidium iodide staining-based flow cytometric analysis (reference value: 0.5%)"}, "MCF7 [9]": {"test_system": "MCF7", "test": "Induction of apoptosis in human MCF7 cells assessed as necrotic cells at 25 uM after 6 hrs by Annexin V-FITC/propidium iodide staining-based flow cytometric analysis (reference value: 0.5%)"}, "MCF7 [10]": {"test_system": "MCF7", "test": "Induction of apoptosis in human MCF7 cells assessed as late apoptotic cells at 10 uM after 24 hrs by Annexin V-FITC/propidium iodide staining-based flow cytometric analysis (reference value: 5.6%)", "outline": "as §1"}, "MCF7 [11]": {"test_system": "MCF7", "test": "Induction of apoptosis in human MCF7 cells assessed as viable cells at 5 uM after 48 hrs by Annexin V-FITC/propidium iodide staining-based flow cytometric analysis (reference value: 87.9%)", "details": "MCF7, 48 h, read-out: Activity"}, "MCF7 [12]": {"test_system": "MCF7", "test": "Induction of apoptosis in human MCF7 cells assessed as necrotic cells at 10 uM after 24 hrs by Annexin V-FITC/propidium iodide staining-based flow cytometric analysis (reference value: 0.2%)"}, "MCF7 [13]": {"test_system": "MCF7", "test": "Induction of apoptosis in human MCF7 cells assessed as early apoptotic cells at 50 uM after 24 hrs by Annexin V-FITC/propidium iodide staining-based flow cytometric analysis (reference value: 2.1%)", "outline": "as §1"}, "MCF7 [14]": {"test_system": "MCF7", "test": "Induction of apoptosis in human MCF7 cells assessed as early apoptotic cells at 50 uM after 48 hrs by Annexin V-FITC/propidium iodide staining-based flow cytometric analysis (reference value: 9.1%)", "outline": "as §1"}, "MCF7 [15]": {"test_system": "MCF7", "test": "Induction of apoptosis in human MCF7 cells assessed as early apoptotic cells at 10 uM after 24 hrs by Annexin V-FITC/propidium iodide staining-based flow cytometric analysis (reference value: 2.1%)", "outline": "as §1"}, "MCF7 [16]": {"test_system": "MCF7", "test": "Induction of apoptosis in human MCF7 cells assessed as late apoptotic cells at 25 uM after 48 hrs by Annexin V-FITC/propidium iodide staining-based flow cytometric analysis (reference value: 2.8%)", "outline": "as §1"}, "MCF7 [17]": {"test_system": "MCF7", "test": "Induction of apoptosis in human MCF7 cells assessed as necrotic cells at 50 uM after 24 hrs by Annexin V-FITC/propidium iodide staining-based flow cytometric analysis (reference value: 0.1%)"}, "MCF7 [18]": {"test_system": "MCF7", "test": "Antitumor activity against human MCF7 cells xenografted in BALB/c nude mouse assessed as inhibition of tumor growth at 40 mg/kg administered for a week", "outline": "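Male BALB/c nude mice, 4 weeks old, 15-20 g. Log-phase MCF-7 cells in DMEM, 0.1 mL of 1×10^6 cells/mL, injected subcutaneously into the hind leg. Calipers twice weekly; at about 90 mm3, groups of 5. Vehicle was isotonic saline plus 0.005% DMSO. Injected at 40 mg/kg for a week; tumour volume recorded daily.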"}, "MCF7 [19]": {"test_system": "MCF7", "test": "Induction of apoptosis in human MCF7 cells assessed as necrotic cells at 10 uM after 6 hrs by Annexin V-FITC/propidium iodide staining-based flow cytometric analysis (reference value: 0.5%)"}, "MCF7 [20]": {"test_system": "MCF7", "test": "Induction of apoptosis in human MCF7 cells assessed as early apoptotic cells at 1 uM after 6 hrs by Annexin V-FITC/propidium iodide staining-based flow cytometric analysis (reference value: 2%)", "outline": "as §1"}, "MCF7 [21]": {"test_system": "MCF7", "test": "Induction of apoptosis in human MCF7 cells assessed as viable cells at 1 uM after 6 hrs by Annexin V-FITC/propidium iodide staining-based flow cytometric analysis (reference value: 92.8%)", "details": "MCF7, 6 h, read-out: Activity"}, "MCF7 [22]": {"test_system": "MCF7", "test": "Induction of apoptosis in human MCF7 cells assessed as late apoptotic cells at 2505 uM after 24 hrs by Annexin V-FITC/propidium iodide staining-based flow cytometric analysis (reference value: 5.6%)", "outline": "as §1"}, "MCF7 [23]": {"test_system": "MCF7", "test": "Induction of apoptosis in human MCF7 cells assessed as early apoptotic cells at 50 uM after 6 hrs by Annexin V-FITC/propidium iodide staining-based flow cytometric analysis (reference value: 2%)", "outline": "as §1"}, "MCF7 [24]": {"test_system": "MCF7", "test": "Induction of apoptosis in human MCF7 cells assessed as late apoptotic cells at 1 uM after 48 hrs by Annexin V-FITC/propidium iodide staining-based flow cytometric analysis (reference value: 2.8%)", "outline": "as §1"}, "MCF7 [25]": {"test_system": "MCF7", "test": "Induction of apoptosis in human MCF7 cells assessed as viable cells at 5 uM after 6 hrs by Annexin V-FITC/propidium iodide staining-based flow cytometric analysis (reference value: 92.8%)", "details": "MCF7, 6 h, read-out: Activity"}, "MCF7 [26]": {"test_system": "MCF7", "test": "Induction of apoptosis in human MCF7 cells assessed as necrotic cells at 25 uM after 24 hrs by Annexin V-FITC/propidium iodide staining-based flow cytometric analysis (reference value: 0.1%)"}, "MCF7 [27]": {"test_system": "MCF7", "test": "Induction of apoptosis in human MCF7 cells assessed as necrotic cells at 1 uM after 24 hrs by Annexin V-FITC/propidium iodide staining-based flow cytometric analysis (reference value: 0.1%)"}, "MCF7 [28]": {"test_system": "MCF7", "test": "Induction of apoptosis in human MCF7 cells assessed as viable cells at 25 uM after 6 hrs by Annexin V-FITC/propidium iodide staining-based flow cytometric analysis (reference value: 92.8%)", "details": "MCF7, 6 h, read-out: Activity"}, "MCF7 [29]": {"test_system": "MCF7", "test": "Induction of apoptosis in human MCF7 cells assessed as viable cells at 50 uM after 48 hrs by Annexin V-FITC/propidium iodide staining-based flow cytometric analysis (reference value: 87.9%)", "details": "MCF7, 48 h, read-out: Activity"}, "MCF7 [30]": {"test_system": "MCF7", "test": "Induction of apoptosis in human MCF7 cells assessed as early apoptotic cells at 25 uM after 24 hrs by Annexin V-FITC/propidium iodide staining-based flow cytometric analysis (reference value: 2.1%)", "outline": "as §1"}}, "note": "Calls of active or inactive are those of the source. The calls are words filed in the database; no cut-off is given here."}
{"compound": "COc1cc([C@@H]2c3cc4c(cc3[C@@H](O[C@@H]3O[C@@H]5CO[C@@H](C)O[C@H]5[C@H](O)[C@H]3O)[C@H]3COC(=O)[C@H]23)OCO4)cc(OC)c1O", "note": "[ETOPOSIDE]", "values": [{"measurement": "Activity", "setting": "MCF7 [1]", "value": 1.9, "unit": "%"}, {"measurement": "viability at 5 µM", "setting": "MCF7 [2]", "value": 84.2, "unit": "%"}, {"measurement": "Activity", "setting": "MCF7 [3]", "value": 2.2, "unit": "%"}, {"measurement": "Activity", "setting": "MCF7 [4]", "value": "Active"}, {"measurement": "Activity", "setting": "MCF7 [5]", "value": 14.8, "unit": "%"}, {"measurement": "Activity", "setting": "MCF7 [6]", "value": 0.8, "unit": "%"}, {"measurement": "Activity", "setting": "MCF7 [7]", "value": 6.7, "unit": "%"}, {"measurement": "Activity", "setting": "MCF7 [8]", "value": 0.8, "unit": "%"}, {"measurement": "Activity", "setting": "MCF7 [9]", "value": 0.8, "unit": "%"}, {"measurement": "Activity", "setting": "MCF7 [10]", "value": 11.5, "unit": "%"}, {"measurement": "viability at 5 µM", "setting": "MCF7 [11]", "value": 21.7, "unit": "%"}, {"measurement": "Activity", "setting": "MCF7 [12]", "value": 0.8, "unit": "%"}, {"measurement": "Activity", "setting": "MCF7 [13]", "value": 12.4, "unit": "%"}, {"measurement": "Activity", "setting": "MCF7 [14]", "value": 57, "unit": "%"}, {"measurement": "Activity", "setting": "MCF7 [15]", "value": 13.8, "unit": "%"}, {"measurement": "Activity", "setting": "MCF7 [16]", "value": 19.7, "unit": "%"}, {"measurement": "Activity", "setting": "MCF7 [17]", "value": 0.9, "unit": "%"}, {"measurement": "inhibition in vivo at 40 mg/kg", "setting": "MCF7 [18]", "value": 43.2, "unit": "%"}, {"measurement": "Activity", "setting": "MCF7 [19]", "value": 1, "unit": "%"}, {"measurement": "Activity", "setting": "MCF7 [20]", "value": 1.6, "unit": "%"}, {"measurement": "viability at 1 µM", "setting": "MCF7 [21]", "value": 90.8, "unit": "%"}, {"measurement": "Activity", "setting": "MCF7 [22]", "value": 12.7, "unit": "%"}, {"measurement": "Activity", "setting": "MCF7 [23]", "value": 2.9, "unit": "%"}, {"measurement": "Activity", "setting": "MCF7 [24]", "value": 6, "unit": "%"}, {"measurement": "viability at 5 µM", "setting": "MCF7 [25]", "value": 89.7, "unit": "%"}, {"measurement": "Activity", "setting": "MCF7 [26]", "value": 1.6, "unit": "%"}, {"measurement": "Activity", "setting": "MCF7 [27]", "value": 0.2, "unit": "%"}, {"measurement": "viability at 25 µM", "setting": "MCF7 [28]", "value": 90.6, "unit": "%"}, {"measurement": "viability at 50 µM", "setting": "MCF7 [29]", "value": 29.8, "unit": "%"}, {"measurement": "Activity", "setting": "MCF7 [30]", "value": 10.4, "unit": "%"}]}
